This passage reports EC50 results from ChEMBL document CHEMBL1151770, “Cespihypotins Q-V, verticillene diterpenoids from Cespitularia hypotentaculata” (2008).

Experiment [1] relates to WiDr. The experiment in a line: Cytotoxicity against human WiDr cells by MTT assay. Type of experiment: functional. The following applies: read-out: ED50 (the source's name). Summed up:
(§1)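 Cells grown in serum-supplemented RPMI-1640 at 37 °C, 5% CO2. Seeded at 2880 cells/well for 4 h, then samples added at 1, 10, 20 and 40 µg/mL and incubated 3 days at 37 °C. MTT added for 5 h, formazan dissolved in DMSO, absorbance read at 550 nm. ED50 is the concentration giving 50% reduction of absorbance relative to untreated cells.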

In experiment [2] the test system is Daoy. The experiment in a line: Cytotoxicity against human Daoy cells by MTT assay. Type of experiment: functional. The following applies: read-out: ED50 (the source's name). A digest of the protocol: as §1
(In general: Tetrazolium dyes change colour on reduction, which living cells bring about.)

As to `C=C1CC[C@@H]2CCC3=C([C@@H](C/C(C)=C/C(=O)C1)OC3=O)C2(C)C` [CESPIHYPOTIN R], the EC50 in experiment [1] is 50 µM; in experiment [2], more than 55 µM.

Take `C=C1CC[C@@H]2CCC3=C(C2(C)C)[C@](O)(C/C(C)=C/[C@@H](O)C1)OC3=O` [CESPIHYPOTIN V]: the EC50 was more than 60 µM in experiment [1] and 60 µM in experiment [2].

On to `C=C1CC[C@@H]2CCC(=O)[C@@](O)([C@@H](O)C/C(C)=C/C(=O)C1)C2(C)C` [CESPIHYPOTIN T], for which the EC50 in experiment [1] amounted to 7.5 µM; in experiment [2], 9.3 µM.

Consider `C=C1CC[C@@H]2CCC3=C([C@@H](C[C@]4(C)O[C@H]4[C@@H](O)C1)OC3=O)C2(C)C` [CESPIHYPOTIN U], for which the EC50 in experiment [1] and in experiment [2] was more than 60 µM in each case.

In the case of `C=C1CC[C@@H]2CCC3=C(C2(C)C)[C@@](OC)(C/C(C)=C/[C@@H](O)C1)O[C@H]3OC` [CESPIHYPOTIN Q], the EC50 in experiment [1] and in experiment [2] was more than 55 µM each time.

Regarding `C=C1CC[C@@H]2CC[C@]34O[C@@]3(C2(C)C)[C@@](O)(C/C(C)=C/C(=O)C1)O[C@H]4OC`, the values for the EC50 in experiment [1] and in experiment [2] were 54 µM and 40 µM, respectively.

For `CO[C@@]12[C@H](COC(N)=O)C3=C(C(=O)C(C)=C(N)C3=O)N1C[C@@H]1N[C@@H]12` [MITOMYCIN], the EC50 is 0.18 µM in experiment [1] and 0.21 µM in experiment [2].
